The record followed here is ChEMBL document CHEMBL1143138, “Synthesis and antimicrobial activity of beta-lactam-bile acid conjugates linked via triazole” (Bioorg Med Chem Lett, 2008).

Molecules are shown by their SMILES. ≈ marks a conversion by molar mass, not a printed value. Where only a bound is given, the exact number is not on record here.

Common to all, as to type: functional, organism-based
One assay relates to Candida albicans. Briefly: Antimicrobial activity against Candida albicans NCL1 by broth microdilution method. Put shortly:
(§1)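 Standard NCCLS broth microdilution. Fungal strains were NCL isolates and bacterial strains were NCIM cultures, with DMSO as the negative control. MIC was taken as the concentration giving 90% growth inhibition relative to the growth control, and IC50 as the concentration giving 50% growth inhibition. Values are in µg/mL.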
On the technique in general: In broth dilution the organism is exposed to a series of concentrations in liquid medium.

The test system of a further assay is Cryptococcus neoformans. Briefly: Antimicrobial activity against Cryptococcus neoformans NCL2 by broth microdilution method. Put shortly: as §1
In a further assay the test system is Benjaminiella poitrasii. The assay can be described thus: Antimicrobial activity against Benjaminiella poitrasii NCL3 by broth microdilution method. Put shortly: as §1
The next assay relates to Yarrowia lipolytica. The assay can be described thus: Antimicrobial activity against Yarrowia lipolytica NCL4 by broth microdilution method. The method in brief:
as §1

The test system of a further assay is Fusarium oxysporum. The assay can be described thus: Antimicrobial activity against Fusarium oxysporum NCL5 by broth microdilution method. Put shortly: as §1
Another assay concerns Escherichia coli. The assay can be described thus: Antimicrobial activity against Escherichia coli NCIM2574 by broth microdilution method. The method in brief:
as §1

The subject of another assay is Staphylococcus aureus. The assay can be described thus: Antimicrobial activity against Staphylococcus aureus NCIM2122 by broth microdilution method. The method in brief:
as §1

As usually defined, the IC50 is the concentration at which inhibition is half-maximal. Read a low IC50 as inhibition by little substance. What is called MIC is the least concentration at which growth counts as inhibited. Lower therefore signals greater potency. Take `C#CCOC(=O)CC[C@@H](C)[C@H]1CC[C@H]2[C@@H]3[C@H](O)C[C@@H]4C[C@H](O)CC[C@]4(C)[C@H]3C[C@H](O)[C@]12C`: the half-inhibitory concentration (IC50) is 128 µg/mL (≈ 287 µM) in the assay on Candida albicans; more than 128 µg/mL with Cryptococcus neoformans; more than 128 µg/mL in the assay on Benjaminiella poitrasii; 64 µg/mL (≈ 143 µM) in the assay on Yarrowia lipolytica; 128 µg/mL (≈ 287 µM) in the assay on Fusarium oxysporum; 128 µg/mL (≈ 287 µM) in the assay with Escherichia coli. Besides, the half-inhibitory concentration (IC50) with Staphylococcus aureus turned out to be 128 µg/mL (≈ 287 µM). Further, the minimal inhibitory concentration (MIC) in the assay on Candida albicans, against Cryptococcus neoformans, with Benjaminiella poitrasii, in the assay with Yarrowia lipolytica, against Fusarium oxysporum and in the assay on Escherichia coli was more than 128 µg/mL in each case. The same molecule displayed an MIC against Staphylococcus aureus of more than 128 µg/mL.
With `C#CCNC(=O)CC[C@@H](C)[C@H]1CC[C@H]2[C@@H]3CC[C@@H]4C[C@H](O)CC[C@]4(C)[C@H]3C[C@H](O)[C@]12C`, the IC50 is 64 µg/mL (≈ 149 µM) in the assay with Candida albicans; 128 µg/mL (≈ 298 µM) in the assay with Cryptococcus neoformans; 128 µg/mL (≈ 298 µM) in the assay on Benjaminiella poitrasii; more than 128 µg/mL in the assay on Yarrowia lipolytica; 64 µg/mL (≈ 149 µM) in the assay with Fusarium oxysporum; more than 128 µg/mL in the assay on Escherichia coli. The same molecule yielded an IC50 with Staphylococcus aureus of 128 µg/mL (≈ 298 µM). Besides, the MIC in the assay on Candida albicans, against Cryptococcus neoformans, with Benjaminiella poitrasii, with Yarrowia lipolytica, against Fusarium oxysporum and in the assay on Escherichia coli was more than 128 µg/mL in each case. This molecule also registered an MIC in the assay on Staphylococcus aureus of more than 128 µg/mL.
Take `C#CCNC(=O)CC[C@@H](C)[C@H]1CC[C@H]2[C@@H]3[C@H](O)C[C@@H]4C[C@H](O)CC[C@]4(C)[C@H]3C[C@H](O)[C@]12C`: the 50% inhibitory concentration (IC50) with Candida albicans is more than 128 µg/mL; in the assay with Cryptococcus neoformans, more than 128 µg/mL; in the assay with Benjaminiella poitrasii it was more than 128 µg/mL; in the assay on Yarrowia lipolytica, 64 µg/mL (≈ 144 µM); in the assay with Fusarium oxysporum it was 128 µg/mL (≈ 287 µM); in the assay on Escherichia coli, 128 µg/mL (≈ 287 µM). Moreover, the IC50 with Staphylococcus aureus is 64 µg/mL (≈ 144 µM). Besides, the minimal inhibitory concentration (MIC) against Candida albicans, against Cryptococcus neoformans, with Benjaminiella poitrasii, in the assay on Yarrowia lipolytica, against Fusarium oxysporum and against Escherichia coli was more than 128 µg/mL each time. This molecule also gave a minimum inhibitory concentration (MIC) in the assay with Staphylococcus aureus of more than 128 µg/mL.
In the case of `C#CCOC(=O)CC[C@@H](C)[C@H]1CC[C@H]2[C@@H]3CC[C@@H]4C[C@H](O)CC[C@]4(C)[C@H]3C[C@H](O)[C@]12C`, the IC50 in the assay on Candida albicans turned out to be 32 µg/mL (≈ 74.3 µM); in the assay with Cryptococcus neoformans it was 64 µg/mL (≈ 149 µM); with Benjaminiella poitrasii, 128 µg/mL (≈ 297 µM); in the assay with Yarrowia lipolytica, 128 µg/mL (≈ 297 µM); in the assay with Fusarium oxysporum it was 64 µg/mL (≈ 149 µM); in the assay with Escherichia coli, 128 µg/mL (≈ 297 µM). In the assay with Staphylococcus aureus, this molecule gave a concentration for half-maximal inhibition (IC50) of 128 µg/mL (≈ 297 µM). The MIC is 128 µg/mL (≈ 297 µM) in the assay on Candida albicans; more than 128 µg/mL against Cryptococcus neoformans; more than 128 µg/mL against Benjaminiella poitrasii; more than 128 µg/mL against Yarrowia lipolytica; more than 128 µg/mL with Fusarium oxysporum; more than 128 µg/mL with Escherichia coli. In the assay with Staphylococcus aureus, this molecule came in with an MIC of more than 128 µg/mL.
For the molecule `COc1ccc(N2C(=O)C(N=[N+]=[N-])C2c2ccccc2)cc1` (racemic), the IC50 is 64 µg/mL (≈ 217 µM) with Candida albicans; more than 128 µg/mL with Cryptococcus neoformans; more than 128 µg/mL in the assay with Benjaminiella poitrasii; 128 µg/mL (≈ 435 µM) with Yarrowia lipolytica; 64 µg/mL (≈ 217 µM) in the assay on Fusarium oxysporum; 64 µg/mL (≈ 217 µM) in the assay on Escherichia coli. The molecule also returned an IC50 in the assay on Staphylococcus aureus of more than 128 µg/mL. In addition, the MIC against Candida albicans, against Cryptococcus neoformans, in the assay with Benjaminiella poitrasii, in the assay on Yarrowia lipolytica, against Fusarium oxysporum and against Escherichia coli was more than 128 µg/mL each time. The MIC with Staphylococcus aureus was more than 128 µg/mL.
Regarding `COc1ccc(N2C(=O)C(N=[N+]=[N-])C2c2ccc(Cl)cc2)cc1` (racemic), the 50% inhibitory concentration (IC50) in the assay with Candida albicans is 64 µg/mL (≈ 195 µM); in the assay with Cryptococcus neoformans it was 64 µg/mL (≈ 195 µM); in the assay on Benjaminiella poitrasii, more than 128 µg/mL; in the assay on Yarrowia lipolytica, more than 128 µg/mL; in the assay on Fusarium oxysporum, 64 µg/mL (≈ 195 µM); in the assay with Escherichia coli, 128 µg/mL (≈ 389 µM). This molecule displayed a half-inhibitory concentration (IC50) in the assay with Staphylococcus aureus of more than 128 µg/mL. In addition, the minimal inhibitory concentration (MIC) against Candida albicans, against Cryptococcus neoformans, in the assay on Benjaminiella poitrasii, against Yarrowia lipolytica, in the assay on Fusarium oxysporum and in the assay on Escherichia coli was more than 128 µg/mL each time. In addition, the MIC in the assay on Staphylococcus aureus is more than 128 µg/mL.
Consider `C[C@@H]1[C@H](O)[C@@H](C)/C=C/C=C/C=C/C=C/C=C/C=C/C=C/[C@H](O[C@@H]2O[C@H](C)[C@@H](O)[C@H](N)[C@@H]2O)C[C@@H]2O[C@](O)(C[C@@H](O)C[C@@H](O)[C@H](O)CC[C@@H](O)C[C@@H](O)CC(=O)O[C@H]1C)C[C@H](O)[C@H]2C(=O)O` (stereo in doubt) [AMPHOTERICIN B], for which the half-maximal inhibitory concentration (IC50) amounted to 0.5 µg/mL (≈ 0.541 µM) in the assay with Candida albicans; 8 µg/mL (≈ 8.66 µM) in the assay on Cryptococcus neoformans; 8 µg/mL (≈ 8.66 µM) in the assay with Benjaminiella poitrasii; 8 µg/mL (≈ 8.66 µM) in the assay with Yarrowia lipolytica; 8 µg/mL (≈ 8.66 µM) in the assay on Fusarium oxysporum. For the same molecule, the minimal inhibitory concentration (MIC) against Candida albicans turned out to be 2 µg/mL (≈ 2.16 µM); against Cryptococcus neoformans, 16 µg/mL (≈ 17.3 µM); with Benjaminiella poitrasii, 16 µg/mL (≈ 17.3 µM); in the assay on Yarrowia lipolytica, 16 µg/mL (≈ 17.3 µM); against Fusarium oxysporum, 16 µg/mL (≈ 17.3 µM).
With `CC1(C)S[C@@H]2[C@H](NC(=O)[C@H](N)c3ccccc3)C(=O)N2[C@H]1C(=O)O` [AMPICILLIN], the figures for the IC50 in the assay with Escherichia coli and in the assay with Staphylococcus aureus were 1 µg/mL (≈ 2.86 µM) and 4 µg/mL (≈ 11.4 µM), respectively.
As for `OC(Cn1cncn1)(Cn1cncn1)c1ccc(F)cc1F` [FLUCONAZOLE], the IC50 stood at 4 µg/mL (≈ 13.1 µM) in the assay with Candida albicans; 16 µg/mL (≈ 52.2 µM) with Cryptococcus neoformans; 16 µg/mL (≈ 52.2 µM) in the assay on Benjaminiella poitrasii; 32 µg/mL (≈ 104 µM) with Yarrowia lipolytica; 4 µg/mL (≈ 13.1 µM) in the assay with Fusarium oxysporum. In addition, the MIC against Candida albicans amounted to 32 µg/mL (≈ 104 µM); in the assay with Cryptococcus neoformans it was 32 µg/mL (≈ 104 µM); in the assay with Benjaminiella poitrasii it was 32 µg/mL (≈ 104 µM); with Yarrowia lipolytica, 64 µg/mL (≈ 209 µM); against Fusarium oxysporum it was 8 µg/mL (≈ 26.1 µM).
In the assay with Escherichia coli, `CN(C)[C@@H]1C(O)=C(C(N)=O)C(=O)[C@@]2(O)C(O)=C3C(=O)c4c(O)cccc4[C@@](C)(O)[C@H]3C[C@@H]12` [TETRACYCLINE] showed an IC50 of 4 µg/mL (≈ 9 µM) and an MIC of 8 µg/mL (≈ 18 µM). Besides, in the assay with Staphylococcus aureus, the IC50 is 8 µg/mL (≈ 18 µM) and the lowest concentration to inhibit growth (MIC) was 16 µg/mL (≈ 36 µM).
